Data reported in ChEMBL document CHEMBL1287688 (Bioorg Med Chem, 2010).

What was measured:
[1] = molecular target: T1, Glutamate NMDA receptor; GRIN1/GRIN2B (Homo sapiens, UniProt Q05586+Q13224); experiment: Displacement of [3H]ifenprodil from human recombinant NR1-1a/NR2B receptor expressed in mouse L(tk-) cells after 120 mins by scintillation counting; type: cell-based
[2] = Displacement of [3H]di-o-tolylguanidine from sigma2 receptor rat liver membranes after 180 mins scintillation counting; type: cell membranes, Membrane
[3] = molecular target: Sigma non-opioid intracellular receptor 1 (Cavia porcellus, UniProt Q60492); experiment: Displacement of [3H](+)-pentazocine from sigma1 receptor guinea pig brain after 180 mins scintillation counting
Sequence of Sigma non-opioid intracellular receptor 1 (Q60492 whole entry): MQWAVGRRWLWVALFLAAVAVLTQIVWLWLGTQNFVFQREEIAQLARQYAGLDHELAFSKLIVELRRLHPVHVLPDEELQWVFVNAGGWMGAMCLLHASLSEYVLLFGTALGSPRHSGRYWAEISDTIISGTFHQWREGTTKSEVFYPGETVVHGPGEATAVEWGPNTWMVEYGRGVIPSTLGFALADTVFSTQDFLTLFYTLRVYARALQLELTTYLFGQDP

[4] = molecular target: T1, Glutamate NMDA receptor; GRIN1/GRIN2B; experiment: Antagonist activity at human recombinant NR1-1a/NR2B receptor expressed in mouse L(tk-) cells assessed as inhibition of (S)-glutamate/glycine-stimulated excitotoxicity treated 30 mins before (S)-glutamate/glycine challenge measured after 4 hrs by LDH release assay; type: functional, cell-based
How it was run: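 L13-E6 mouse L(tk-) cells stably expressing NR1-1a/NR2B; compounds (1 nM-10 µM, in DMSO) preincubated 30 min, then (S)-glutamate plus glycine (10 µM each) added, 4 h further incubation. LDH in supernatant measured; 0% = no agonist with 100 µM ketamine, 100% = glutamate/glycine without ketamine. At least three experiments, six replicates per concentration; IC50 calculated from curves.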

[5] = Half life in rat liver microsomes; type: ADME, Microsome
How it was run: (§1)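 Test article incubated with liver microsomes prepared from mouse, rat and human; half-life determined.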

[6] = Half life in mouse liver microsomes; type: ADME, Microsome; how it was run: as §1
[7] = Half life in human liver microsomes; type: ADME, Microsome; how it was run: as §1
[8] = test system: Mus musculus; experiment: Toxicity in mouse assessed as unusual reactions at 1 to 100 mg/kg, ip after 24 hrs; type: organism-based; parameters: dose 1-100 mg/kg, route intraperitoneal; conditions: in vivo
How it was run: (§2)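 Mice (Irwin test) received increasing intraperitoneal doses of 1-100 mg/kg body weight. Behaviour was then observed for 24 h.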

[9] = molecular target: T2, Amine oxidase [flavin-containing] A (Homo sapiens, UniProt P21397); experiment: Displacement of radiolabeled kynuramine from MAO-A at 1 to 3 uM
T2 sequence (P21397 whole entry): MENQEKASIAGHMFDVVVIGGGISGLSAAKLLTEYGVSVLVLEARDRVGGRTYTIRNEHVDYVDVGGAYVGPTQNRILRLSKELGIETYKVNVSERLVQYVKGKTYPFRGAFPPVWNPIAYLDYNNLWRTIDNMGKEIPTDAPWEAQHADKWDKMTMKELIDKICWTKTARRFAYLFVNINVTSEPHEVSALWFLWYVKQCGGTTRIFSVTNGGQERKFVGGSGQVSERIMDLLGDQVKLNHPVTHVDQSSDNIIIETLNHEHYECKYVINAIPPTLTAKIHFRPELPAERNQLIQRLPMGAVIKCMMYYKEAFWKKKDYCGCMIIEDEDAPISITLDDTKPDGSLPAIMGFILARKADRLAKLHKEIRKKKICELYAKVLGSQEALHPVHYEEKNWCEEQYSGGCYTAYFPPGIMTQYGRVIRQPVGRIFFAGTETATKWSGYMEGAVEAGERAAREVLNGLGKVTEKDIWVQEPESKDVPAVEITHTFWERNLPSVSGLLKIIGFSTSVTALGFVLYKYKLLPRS
How it was run: (§3)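 Broad radioligand competition screen against more than 100 receptors, transporters and enzymes, with test concentrations of 1-3 µM. Targets and radioligands are listed only in supplementary data. hERG IC50 was estimated.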

[10] = test system: Mus musculus; experiment: Toxicity in mouse assessed as diarrhea at 100 mg/kg, ip after 30 mins; type: organism-based; parameters: dose 100 mg/kg, route intraperitoneal; conditions: in vivo, 0.5 h; how it was run: as §2
[11] = molecular target: T3, Amine oxidase [flavin-containing] B (Homo sapiens, UniProt P27338); experiment: Displacement of radiolabeled kynuramine from MAO-B at 1 to 3 uM; how it was run: as §3
T3 sequence (P27338 whole entry): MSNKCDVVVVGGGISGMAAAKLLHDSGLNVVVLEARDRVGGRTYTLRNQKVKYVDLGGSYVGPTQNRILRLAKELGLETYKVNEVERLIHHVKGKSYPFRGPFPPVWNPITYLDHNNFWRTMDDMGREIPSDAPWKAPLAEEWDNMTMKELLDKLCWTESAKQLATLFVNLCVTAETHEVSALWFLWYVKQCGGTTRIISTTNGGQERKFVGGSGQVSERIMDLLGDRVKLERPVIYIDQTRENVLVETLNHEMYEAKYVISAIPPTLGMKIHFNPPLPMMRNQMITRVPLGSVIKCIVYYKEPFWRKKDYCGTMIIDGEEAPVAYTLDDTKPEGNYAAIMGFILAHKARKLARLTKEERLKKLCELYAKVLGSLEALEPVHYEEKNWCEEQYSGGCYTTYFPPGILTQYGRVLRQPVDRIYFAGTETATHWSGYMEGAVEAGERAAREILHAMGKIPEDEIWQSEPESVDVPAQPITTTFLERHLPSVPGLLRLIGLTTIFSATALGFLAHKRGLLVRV

[12] = molecular target: T4, UDP-glucuronosyltransferase 1A1 (Homo sapiens, UniProt P22309); experiment: Displacement of radiolabeled scopoletin from UGT1A1 at 1 to 3 uM; how it was run: as §3
T4 sequence (P22309 whole entry): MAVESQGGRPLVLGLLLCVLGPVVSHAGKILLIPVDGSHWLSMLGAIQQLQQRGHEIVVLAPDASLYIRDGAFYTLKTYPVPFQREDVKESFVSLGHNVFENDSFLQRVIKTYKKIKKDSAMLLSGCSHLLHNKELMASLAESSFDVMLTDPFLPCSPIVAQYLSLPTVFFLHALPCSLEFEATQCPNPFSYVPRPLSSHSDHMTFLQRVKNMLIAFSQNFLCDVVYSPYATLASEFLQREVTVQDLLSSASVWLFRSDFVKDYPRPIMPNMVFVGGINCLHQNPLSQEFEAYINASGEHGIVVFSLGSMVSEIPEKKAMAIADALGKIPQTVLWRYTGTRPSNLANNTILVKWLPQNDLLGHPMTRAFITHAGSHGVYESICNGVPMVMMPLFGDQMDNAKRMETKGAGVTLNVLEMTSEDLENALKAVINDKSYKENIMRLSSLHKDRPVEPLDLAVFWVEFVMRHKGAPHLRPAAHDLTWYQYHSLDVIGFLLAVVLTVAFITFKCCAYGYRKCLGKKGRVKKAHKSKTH

[13] = Selectivity ratio of Ki for guinea pig sigma1 receptor to Ki for human recombinant NR1a/NR2B receptor

T1 sequence (Q13224 whole entry, other chains not shown): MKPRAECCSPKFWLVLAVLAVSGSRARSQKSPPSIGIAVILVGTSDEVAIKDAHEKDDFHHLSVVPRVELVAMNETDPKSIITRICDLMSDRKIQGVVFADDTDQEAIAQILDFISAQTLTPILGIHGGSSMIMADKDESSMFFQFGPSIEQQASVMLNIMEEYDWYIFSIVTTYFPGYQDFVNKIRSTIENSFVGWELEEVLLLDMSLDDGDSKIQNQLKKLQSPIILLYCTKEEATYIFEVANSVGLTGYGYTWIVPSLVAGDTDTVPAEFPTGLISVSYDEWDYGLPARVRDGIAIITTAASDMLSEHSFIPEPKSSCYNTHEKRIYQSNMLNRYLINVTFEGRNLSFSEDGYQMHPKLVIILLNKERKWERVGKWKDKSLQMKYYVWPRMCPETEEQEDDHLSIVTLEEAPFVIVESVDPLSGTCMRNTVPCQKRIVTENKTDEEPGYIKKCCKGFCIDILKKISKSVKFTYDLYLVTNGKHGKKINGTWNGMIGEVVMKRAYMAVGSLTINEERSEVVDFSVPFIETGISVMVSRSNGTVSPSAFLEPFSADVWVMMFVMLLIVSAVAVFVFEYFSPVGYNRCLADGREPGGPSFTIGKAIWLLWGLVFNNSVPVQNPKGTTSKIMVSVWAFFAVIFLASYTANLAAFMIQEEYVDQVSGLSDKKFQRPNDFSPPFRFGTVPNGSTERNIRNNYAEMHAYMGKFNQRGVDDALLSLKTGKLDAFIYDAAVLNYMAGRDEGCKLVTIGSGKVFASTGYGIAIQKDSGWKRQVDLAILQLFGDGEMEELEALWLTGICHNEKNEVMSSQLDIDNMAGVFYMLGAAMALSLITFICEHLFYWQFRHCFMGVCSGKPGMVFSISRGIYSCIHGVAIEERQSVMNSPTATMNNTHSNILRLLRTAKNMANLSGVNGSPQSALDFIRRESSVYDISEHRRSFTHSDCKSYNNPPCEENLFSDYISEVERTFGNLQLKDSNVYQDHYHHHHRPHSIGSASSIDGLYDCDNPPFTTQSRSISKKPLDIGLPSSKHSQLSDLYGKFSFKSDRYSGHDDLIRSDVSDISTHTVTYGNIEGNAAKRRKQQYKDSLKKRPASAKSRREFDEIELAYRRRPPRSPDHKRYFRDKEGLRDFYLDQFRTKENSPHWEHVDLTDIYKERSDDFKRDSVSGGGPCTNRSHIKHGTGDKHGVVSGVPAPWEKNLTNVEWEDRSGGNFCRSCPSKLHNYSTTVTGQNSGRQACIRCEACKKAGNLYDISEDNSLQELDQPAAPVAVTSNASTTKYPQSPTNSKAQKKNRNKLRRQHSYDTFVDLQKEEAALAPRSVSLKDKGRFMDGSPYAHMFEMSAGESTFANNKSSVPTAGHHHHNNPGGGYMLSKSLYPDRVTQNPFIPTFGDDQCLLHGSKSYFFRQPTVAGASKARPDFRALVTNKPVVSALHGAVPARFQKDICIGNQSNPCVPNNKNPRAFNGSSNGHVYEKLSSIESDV

Row | Structure (SMILES) | Ki [1] [nM] | Ki [2] [nM] | Ki [3] [nM] | further results
1 | OC(CN1CCC(Cc2ccc(F)cc2)CC1)c1ccc(Cl)cc1 (configuration not stated) [ELIPRODIL] | 13 |  |  | 
2 | COc1ccc2c(c1)CCN(CCCCc1ccccc1)CC2O (configuration not stated) | 5.4 | 554 |  | IC50 [4]: 360 nM
3 | CC(C)(C)c1ccc(C(=O)CCCN2CCc3cc(OCc4ccccc4)ccc3C(O)C2)cc1 (racemic) | 644 | > 1000 | > 1000 | 
5 | CC1(C)COC(CCCN2CCc3cc(OCc4ccccc4)ccc3C(O)C2)(c2ccc(F)cc2)OC1 (racemic) | 1420 | > 1000 | > 1000 | 
6 | CC(C(O)c1ccc(O)cc1)N1CCC(Cc2ccccc2)CC1 (configuration not stated) [IFENPRODIL] |  |  |  | half-life [5]: < 1 min; half-life [6]: < 5 min; half-life [7]: 5 min
7 | O=C(c1ccccc1)N1CCC(N2CCc3cc(OCc4ccccc4)ccc3C(O)C2)CC1 (racemic) | > 1000 | > 1000 | > 1000 | 
8 | OC1CN(Cc2cccc(-c3ccccc3)c2)CCc2cc(OCc3ccccc3)ccc21 (racemic) | 1210 | > 1000 | > 1000 | 
9 | Oc1ccc2c(c1)CCN([C@H]1CO[C@H](c3ccccc3)OC1)CC2O (mixture of isomers) | > 1000 | > 1000 | > 1000 | 
10 | COc1ccc(C(=O)CCCN2CCc3cc(OCc4ccccc4)ccc3C(O)C2)cc1 (racemic) | > 1000 | 4500 | > 1000 | 
11 | Oc1ccc2c(c1)CCN(CCCOc1ccccc1)CC2O (racemic) | 20 | 5.9 | 170 | 
12 | Oc1ccc2c(c1)CCN(CCCCc1ccccc1)CC2O (racemic) | 14 | 18000 |  | half-life [5]: < 3 min; half-life [6]: 28 min; Activity [8]: Non-toxic; IC50 [4]: 18.4 nM; half-life [7]: 21 min; Activity [9]: Not Active; Activity [10]: Toxic; Activity [11]: Not Active; Activity [12]: Not Active
13 | O=S(=O)(CCCN1CCc2cc(O)ccc2C(O)C1)c1ccccc1 (racemic) | > 1000 | 653 | > 1000 | 
14 | OC1CN(CCCCc2ccccc2)CCc2cc(OCc3ccccc3)ccc21 (racemic) | 187 | 1050 |  | 
15 | CC1(C)COC(CCCN2CCc3cc(OCc4ccccc4)ccc3C(O)C2)(c2ccc(C(C)(C)C)cc2)OC1 (racemic) | > 1000 | 900 | > 1000 | 

More lines, main results first:

Row | Ki [1] [nM] | Ki [2] [nM] | Ki [3] [nM] | Structure (SMILES) | further results
16 | > 1000 | 658 | > 1000 | Oc1ccc2c(c1)CCN(C1CCC3(CC1)OCCO3)CC2O (racemic) | 
17 | 3.3 | 8.6 | 123 | Oc1ccc2c(c1)CCN([C@H]1CC[C@@H](c3ccccc3)CC1)CC2O (mixture of isomers) | IC50 [4]: 12100 nM
18 | 1000 | > 1000 | 186 | OC1CN(C2COC(c3ccccc3)OC2)CCc2cc(OCc3ccccc3)ccc21 (racemic) | 
19 | 151 | 1050 | 293 | O=C(CCCN1CCc2cc(OCc3ccccc3)ccc2C(O)C1)c1ccc(F)cc1 (racemic) | 
20 | 388 | > 1000 | 386 | OC1CN([C@H]2CC[C@H](c3ccccc3)CC2)CCc2cc(OCc3ccccc3)ccc21 (some centres not stated) | 
21 | 1310 | 6430 | 604 | OC1CN(Cc2ccc(N3CCCCC3)cc2)CCc2cc(OCc3ccccc3)ccc21 (racemic) | 
22 | 93 | 945 | 193 | OC1CN(CCCOc2ccccc2)CCc2cc(OCc3ccccc3)ccc21 (racemic) | 
23 | 204 | 98 | > 1000 | O=C(c1ccccc1)N1CCC(N2CCc3cc(O)ccc3C(O)C2)CC1 (racemic) | 
24 | 1120 | 753 |  | OC1CN(C2CCC3(CC2)OCCO3)CCc2cc(OCc3ccccc3)ccc21 (racemic) | 
25 | > 1000 | 1580 |  | CN(Cc1ccccc1)C(=O)CN1CCc2cc(O)ccc2C(O)C1 (racemic) | 
26 | 9 | 8.9 | 200 | Oc1ccc2c(c1)CCN([C@H]1CC[C@H](c3ccccc3)CC1)CC2O (mixture of isomers) | 
27 | 661 | > 1000 | > 1000 | COc1ccc(C2(CCCN3CCc4cc(OCc5ccccc5)ccc4C(O)C3)OCC(C)(C)CO2)cc1 (racemic) | 
28 | 41 | 653 |  | OC1CN(CCCSc2ccccc2)CCc2cc(OCc3ccccc3)ccc21 (racemic) | 
29 | 139 | 311 | 10 | OC1CN([C@H]2CC[C@@H](c3ccccc3)CC2)CCc2cc(OCc3ccccc3)ccc21 (some centres not stated) | Ratio Ki [13]: 14
30 | 37 | 3040 |  | O=S(=O)(CCCN1CCc2cc(OCc3ccccc3)ccc2C(O)C1)c1ccccc1 (racemic) | 
31 | 377 | 2960 | > 1000 | CN(Cc1ccccc1)C(=O)CN1CCc2cc(OCc3ccccc3)ccc2C(O)C1 (racemic) | 
32 | 36 | 33 | 1050 | O=C(CCCN1CCc2cc(O)ccc2C(O)C1)c1ccc(F)cc1 (racemic) | 
